Results published in ChEMBL document CHEMBL5724801, “EUbOPEN Chemogenomics Library - Multiplex” (2024).
Values joined by “and” are separate entries in the source; they are usually repeats but may differ in a detail not shown here. Equal values may be shown once.

Experiments:
Type in all cases: toxicity, cell-based
[1] = tested on: U2OS; test: Multiplex assay against U2OS; settings: human
How it was run: (§1)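 Phenotypes for tubulin, mitochondrial mass and membrane permeability are expressed as per cents of healthy-nucleus cells. Cells were stained live at seeding with Hoechst33342, BioTracker Green Microtubule Cytoskeleton Dye, MitoTracker Red and Annexin V Alexa Fluor 680, then imaged after compound addition on a CQ1 microscope at 37°C and 5% CO2. Machine-learning gating in CellPathfinder separated Hoechst high-intensity objects from normal cells, divided normal cells by nuclear state (healthy, pyknosed, fragmented) and divided pyknosed cells into mitotic or apoptotic.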

[2] = tested on: Fibroblast; test: Multiplex assay against human fibroblast; how it was run: as §1
[3] = tested on: HEK-293T; test: Multiplex assay against HEK293T; settings: human; how it was run: as §1
[4] = 12 h, 1 µM, compound concentration 1 uM
[5] = 12 h, 10 µM, compound concentration 10 uM
[6] = 24 h, 1 µM, compound concentration 1 uM
[7] = 24 h, 10 µM, compound concentration 10 uM
[8] = 48 h, 1 µM, compound concentration 1 uM
[9] = 48 h, 10 µM, compound concentration 10 uM

CC(/C=C1\SC(=S)N(CCCC(=O)Nc2ccc(C(=O)O)c(O)c2)C1=O)=C\c1ccccc1
Population Apoptotic (%) [1, 4]: 94% and 100% | Population Fragmented Nuclei (%) [1, 4]: 26% and 12% | Population Healthy Nuclei (%) [1, 4]: 64% and 80% | Population Hoechst High Intensity Objects (%) [1, 4]: 3% and 4% | Population Membrane Permeable-Phenotype (%) [1, 4]: 4% and 3% | Population Mitochondria Different-Phenotype (%) [1, 4]: 1% and 2% | Population Mitotic Cells (%) [1, 4]: 5% and 0% | Population Normal (%) [1, 4]: 96% and 95% | Population Pyknosed Nuclei (%) [1, 4]: 8% and 7% | Population Tubulin-Different-Phenotype (%) [1, 4]: 3% and 0% | Total Cell Count [1, 4]: 205 and 133 | Population Apoptotic (%) [1, 5]: 91% and 72% | Population Fragmented Nuclei (%) [1, 5]: 28% and 16% | Population Healthy Nuclei (%) [1, 5]: 61% and 72% | Population Hoechst High Intensity Objects (%) [1, 5]: 3% and 0% | Population Membrane Permeable-Phenotype (%) [1, 5]: 12% and 4% | Population Mitochondria Different-Phenotype (%) [1, 5]: 2% and 1% | Population Normal (%) [1, 5]: 96% and 100% | Population Pyknosed Nuclei (%) [1, 5]: 9% and 10% | Population Tubulin-Different-Phenotype (%) [1, 5]: 4% and 5% | Total Cell Count [1, 5]: 241 and 101 | Population Apoptotic (%) [1, 6]: 83% and 94% | Population Fragmented Nuclei (%) [1, 6]: 25% and 9% | Population Healthy Nuclei (%) [1, 6]: 64% and 79% | Population Hoechst High Intensity Objects (%) [1, 6]: 3% and 1% | Population Membrane Permeable-Phenotype (%) [1, 6]: 4% and 10% | Population Mitochondria Different-Phenotype (%) [1, 6]: 1% | Population Normal (%) [1, 6]: 96% and 98% | Population Pyknosed Nuclei (%) [1, 6]: 10% | Population Tubulin-Different-Phenotype (%) [1, 6]: 1% | Total Cell Count [1, 6]: 247 and 177 | Population Apoptotic (%) [1, 7]: 88% and 53% | Population Fragmented Nuclei (%) [1, 7]: 26% and 16% | Population Healthy Nuclei (%) [1, 7]: 64% and 72% | Population Hoechst High Intensity Objects (%) [1, 7]: 2% and 0% | Population Membrane Permeable-Phenotype (%) [1, 7]: 7% | Population Mitochondria Different-Phenotype (%) [1, 7]: 3% and 6% | Population Normal (%) [1, 7]: 97% and 100% | Population Pyknosed Nuclei (%) [1, 7]: 8% and 11% | Population Tubulin-Different-Phenotype (%) [1, 7]: 3% and 6% | Total Cell Count [1, 7]: 298 and 111 | Population Apoptotic (%) [1, 8]: 93% and 78% | Population Fragmented Nuclei (%) [1, 8]: 16% and 11% | Population Healthy Nuclei (%) [1, 8]: 74% and 79% | Population Hoechst High Intensity Objects (%) [1, 8]: 2% and 3% | Population Membrane Permeable-Phenotype (%) [1, 8]: 5% and 4% | Population Mitochondria Different-Phenotype (%) [1, 8]: 1% and 3% | Population Normal (%) [1, 8]: 97% and 96% | Population Pyknosed Nuclei (%) [1, 8]: 8% and 9% | Population Tubulin-Different-Phenotype (%) [1, 8]: 1% and 2% | Total Cell Count [1, 8]: 368 and 253 | Population Apoptotic (%) [1, 9]: 97% and 82% | Population Fragmented Nuclei (%) [1, 9]: 19% and 16% | Population Healthy Nuclei (%) [1, 9]: 68% and 73% | Population Hoechst High Intensity Objects (%) [1, 9]: 2% and 1% | Population Membrane Permeable-Phenotype (%) [1, 9]: 6% and 4% | Population Mitochondria Different-Phenotype (%) [1, 9]: 2% and 1% | Population Normal (%) [1, 9]: 97% and 98% | Population Pyknosed Nuclei (%) [1, 9]: 12% and 10% | Population Tubulin-Different-Phenotype (%) [1, 9]: 4% and 0% | Total Cell Count [1, 9]: 396 and 170 | Population Apoptotic (%) [2, 4]: 50% and 33% | Population Fragmented Nuclei (%) [2, 4]: 14% and 19% | Population Healthy Nuclei (%) [2, 4]: 71% and 60% | Population Hoechst High Intensity Objects (%) [2, 4]: 2% and 3% | Population Membrane Permeable-Phenotype (%) [2, 4]: 0% and 13% | Population Mitochondria Different-Phenotype (%) [2, 4]: 2% and 9% | Population Mitotic Cells (%) [2, 4]: 50% and 66% | Population Normal (%) [2, 4]: 97% and 96% | Population Pyknosed Nuclei (%) [2, 4]: 13% and 19% | Population Tubulin-Different-Phenotype (%) [2, 4]: 28% and 54% | Total Cell Count [2, 4]: 206 and 157 | Population Apoptotic (%) [2, 5]: 56% and 40% | Population Fragmented Nuclei (%) [2, 5]: 15% and 19% | Population Healthy Nuclei (%) [2, 5]: 70% and 48% | Population Hoechst High Intensity Objects (%) [2, 5]: 2% and 4% | Population Membrane Permeable-Phenotype (%) [2, 5]: 0% and 8% | Population Mitochondria Different-Phenotype (%) [2, 5]: 5% | Population Mitotic Cells (%) [2, 5]: 43% and 59% | Population Normal (%) [2, 5]: 97% and 95% | Population Pyknosed Nuclei (%) [2, 5]: 13% and 31% | Population Tubulin-Different-Phenotype (%) [2, 5]: 44% and 54% | Total Cell Count [2, 5]: 123 and 122 | Population Apoptotic (%) [2, 6]: 54% and 33% | Population Fragmented Nuclei (%) [2, 6]: 17% | Population Healthy Nuclei (%) [2, 6]: 72% and 63% | Population Hoechst High Intensity Objects (%) [2, 6]: 1% and 2% | Population Membrane Permeable-Phenotype (%) [2, 6]: 2% and 5% | Population Mitochondria Different-Phenotype (%) [2, 6]: 4% and 12% | Population Mitotic Cells (%) [2, 6]: 45% and 66% | Population Normal (%) [2, 6]: 98% and 97% | Population Pyknosed Nuclei (%) [2, 6]: 10% and 19% | Population Tubulin-Different-Phenotype (%) [2, 6]: 25% and 44% | Total Cell Count [2, 6]: 208 and 144 | Population Apoptotic (%) [2, 7]: 66% and 53% | Population Fragmented Nuclei (%) [2, 7]: 11% and 20% | Population Healthy Nuclei (%) [2, 7]: 81% and 53% | Population Hoechst High Intensity Objects (%) [2, 7]: 0% and 4% | Population Membrane Permeable-Phenotype (%) [2, 7]: 0% and 11% | Population Mitochondria Different-Phenotype (%) [2, 7]: 4% | Population Mitotic Cells (%) [2, 7]: 33% and 46% | Population Normal (%) [2, 7]: 99% and 95% | Population Tubulin-Different-Phenotype (%) [2, 7]: 25% and 70% | Total Cell Count [2, 7]: 119 and 120 | Population Apoptotic (%) [2, 8]: 78% and 45% | Population Fragmented Nuclei (%) [2, 8]: 24% and 29% | Population Healthy Nuclei (%) [2, 8]: 66% and 56% | Population Hoechst High Intensity Objects (%) [2, 8]: 3% and 1% | Population Membrane Permeable-Phenotype (%) [2, 8]: 1% and 7% | Population Mitochondria Different-Phenotype (%) [2, 8]: 2% and 6% | Population Mitotic Cells (%) [2, 8]: 21% and 54% | Population Normal (%) [2, 8]: 96% and 98% | Population Pyknosed Nuclei (%) [2, 8]: 9% and 14% | Population Tubulin-Different-Phenotype (%) [2, 8]: 31% and 44% | Total Cell Count [2, 8]: 216 and 159 | Population Apoptotic (%) [2, 9]: 46% and 59% | Population Fragmented Nuclei (%) [2, 9]: 18% and 34% | Population Healthy Nuclei (%) [2, 9]: 69% and 46% | Population Hoechst High Intensity Objects (%) [2, 9]: 0% and 3% | Population Membrane Permeable-Phenotype (%) [2, 9]: 0% and 5% | Population Mitochondria Different-Phenotype (%) [2, 9]: 1% and 5% | Population Mitotic Cells (%) [2, 9]: 53% and 40% | Population Normal (%) [2, 9]: 100% and 96% | Population Pyknosed Nuclei (%) [2, 9]: 12% and 19% | Population Tubulin-Different-Phenotype (%) [2, 9]: 33% and 58% | Total Cell Count [2, 9]: 124 and 118 | Population Apoptotic (%) [3, 4]: 34% and 50% | Population Fragmented Nuclei (%) [3, 4]: 6% | Population Healthy Nuclei (%) [3, 4]: 81% and 84% | Population Hoechst High Intensity Objects (%) [3, 4]: 6% | Population Membrane Permeable-Phenotype (%) [3, 4]: 0% | Population Mitochondria Different-Phenotype (%) [3, 4]: 41% and 62% | Population Mitotic Cells (%) [3, 4]: 65% and 50% | Population Normal (%) [3, 4]: 93% | Population Pyknosed Nuclei (%) [3, 4]: 11% and 8% | Population Tubulin-Different-Phenotype (%) [3, 4]: 31% and 20% | Total Cell Count [3, 4]: 422 and 389 | Population Apoptotic (%) [3, 5]: 43% and 51% | Population Fragmented Nuclei (%) [3, 5]: 5% | Population Healthy Nuclei (%) [3, 5]: 76% and 79% | Population Hoechst High Intensity Objects (%) [3, 5]: 7% | Population Membrane Permeable-Phenotype (%) [3, 5]: 0% | Population Mitochondria Different-Phenotype (%) [3, 5]: 45% and 49% | Population Mitotic Cells (%) [3, 5]: 56% and 48% | Population Normal (%) [3, 5]: 92% | Population Pyknosed Nuclei (%) [3, 5]: 18% and 15% | Population Tubulin-Different-Phenotype (%) [3, 5]: 35% and 26% | Total Cell Count [3, 5]: 313 and 327 | Population Apoptotic (%) [3, 6]: 27% and 31% | Population Fragmented Nuclei (%) [3, 6]: 9% and 7% | Population Healthy Nuclei (%) [3, 6]: 79% and 83% | Population Hoechst High Intensity Objects (%) [3, 6]: 4% and 7% | Population Membrane Permeable-Phenotype (%) [3, 6]: 0% | Population Mitochondria Different-Phenotype (%) [3, 6]: 28% and 52% | Population Mitotic Cells (%) [3, 6]: 72% and 68% | Population Normal (%) [3, 6]: 95% and 92% | Population Pyknosed Nuclei (%) [3, 6]: 10% and 8% | Population Tubulin-Different-Phenotype (%) [3, 6]: 26% and 21% | Total Cell Count [3, 6]: 604 and 491 | Population Apoptotic (%) [3, 7]: 33% and 39% | Population Fragmented Nuclei (%) [3, 7]: 8% | Population Healthy Nuclei (%) [3, 7]: 75% and 79% | Population Hoechst High Intensity Objects (%) [3, 7]: 5% and 6% | Population Membrane Permeable-Phenotype (%) [3, 7]: 0% | Population Mitochondria Different-Phenotype (%) [3, 7]: 34% and 40% | Population Mitotic Cells (%) [3, 7]: 66% and 60% | Population Normal (%) [3, 7]: 94% and 93% | Population Pyknosed Nuclei (%) [3, 7]: 16% and 12% | Population Tubulin-Different-Phenotype (%) [3, 7]: 31% and 20% | Total Cell Count [3, 7]: 369 and 422 | Population Apoptotic (%) [3, 8]: 23% and 19% | Population Fragmented Nuclei (%) [3, 8]: 13% and 14% | Population Healthy Nuclei (%) [3, 8]: 79% | Population Hoechst High Intensity Objects (%) [3, 8]: 2% and 5% | Population Membrane Permeable-Phenotype (%) [3, 8]: 1% and 0% | Population Mitochondria Different-Phenotype (%) [3, 8]: 16% and 26% | Population Mitotic Cells (%) [3, 8]: 76% and 80% | Population Normal (%) [3, 8]: 97% and 94% | Population Pyknosed Nuclei (%) [3, 8]: 7% and 6% | Population Tubulin-Different-Phenotype (%) [3, 8]: 14% and 13% | Total Cell Count [3, 8]: 998 and 673 | Population Apoptotic (%) [3, 9]: 24% and 39% | Population Fragmented Nuclei (%) [3, 9]: 9% and 11% | Population Healthy Nuclei (%) [3, 9]: 79% and 82% | Population Hoechst High Intensity Objects (%) [3, 9]: 3% and 5% | Population Membrane Permeable-Phenotype (%) [3, 9]: 2% | Population Mitochondria Different-Phenotype (%) [3, 9]: 25% and 23% | Population Mitotic Cells (%) [3, 9]: 75% and 60% | Population Normal (%) [3, 9]: 96% and 94% | Population Pyknosed Nuclei (%) [3, 9]: 10% and 6% | Population Tubulin-Different-Phenotype (%) [3, 9]: 22% and 24% | Total Cell Count [3, 9]: 479 and 555
